Reference: PubChem BioAssay
The source made the active and inactive calls.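 Rule for the calls, unless noted: active = inhibition at or above 50% relative to wild type and mutant plate controls; inactive = inhibition below 50%.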

How the values were obtained:
[1] = inhibitors of TNFa-induced NFkB p65 translocation, primary screen, imaging, HUVEC, MLSMR starter and 10KST1 sets (AID 438;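 active = inhibition above 20% together with a positive visual image hit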;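 note: compound added about 3h40 before a 20 min TNFalpha stimulation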;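 for inhibition: signal is the nuclear over cytoplasmic p65 intensity ratio per well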); conditions: HUVEC TNFa-induced p65 nuclear translocation; cell count: measured here: nuclei count (cytotoxicity indicator), at 2.08 µM; inhibition: at 2 µM, stronger effect = higher value, 0% TNFa-plus-vehicle, 100% no-TNFa wells
[2] = inhibitors of E-selectin induction by TNFa, primary screen, imaging, HUVEC, immunofluorescence, MLSMR starter and 10KST1 sets (AID 487;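 active = visually confirmed hit in the image check and inhibition above 20%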;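 for inhibition: signal is fraction of cell area covered by stained E-selectin grains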;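 for nuclei count: 100% = median nuclei count of all wells on the same plate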); conditions: HUVEC TNFalpha-induced E-selectin immunofluorescence imaging, at 2 µM; inhibition: stronger effect = higher value; nuclei count: measured here: cell number, toxicity
[3] = DUSP6 inhibitors restoring Erk phosphorylation by chemical complementation, primary imaging in DUSP6-transfected HeLa (AID 609;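 active = compounds giving at least 50% inhibition in the cell-based MKP-3 phosphatase rescue imaging test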;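 for inhibition: phospho-Erk level distribution per well compared with pooled transfected vehicle control wells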); conditions: HeLa MKP-3 transfected, phospho-Erk imaging KS statistic, at 10 µM, cells stimulated with TPA for 15 min
[4] = target: Dual specificity protein phosphatase 6 (Homo sapiens) (UniProt Q16828); test: as above; conditions: HeLa MKP-3 transfected, phospho-Erk imaging KS statistic; at 10 µM; stronger effect = higher value; cells stimulated with TPA for 15 min
[5] = target: Voltage-gated potassium channel subunit beta-2 (Rattus norvegicus) (UniProt P62483); test: KvBeta enzyme negative modulators, primary screen, biochemical, NADPH fluorescence (AID 622;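 active = fluorescence slope higher than the sample average by over 3 SD, cut at about -0.22 in these data, passing the limit was not always enough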;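 note: slope of raw intensity against log time taken from 70 to 1610 s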); conditions: recombinant KvBeta, 4-cyanobenzaldehyde reduction, at 10 µM, stronger effect = higher value
[6] = target: Voltage-gated potassium channel subunit beta-2 (Rattus norvegicus) (UniProt P62483); test: KvBeta positive modulators, primary screen, biochemical, NADPH fluorescence (AID 623;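 active = NADPH fluorescence slope more negative than the mean of all samples by about 3 SD, 99.7% confidence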;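 note: fluorescence intensity change per second fitted from 20 to 320 s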); conditions: Recombinant KvBeta, NADPH fluorescence decrease slope, 10 min; at 10 µM; stronger effect = lower value
[7] = target: Alpha-2C adrenergic receptor (Homo sapiens) (UniProt P18825); test: modulators of alpha2C/GIRK thallium flux, primary screen, cell-based, HEK293 alpha2C/GIRK1/2 (AID 624;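 active = fluorescence slope after compound addition differing from the mean of all screened samples at 99.7% confidence, in either direction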;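 note: slope of fluorescence ratio to pre-addition baseline per second over 15 to 24 s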); conditions: thallium flux BTC fluorescence, at 10 µM, actives lie on both sides
[8] = inhibitors of larval lipid processing in zebrafish, primary screen, whole organism, PED6 fluorescence, gall bladder and intestine (AID 686;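 active = a full or partial loss of lipid-probe fluorescence in the fish gall bladder, intestine or both, judged by eye; inactive = no fluorescence loss, or compound toxic to the fish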;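 note: larvae 5 to 7 days old with five fish per well; signal comes from phospholipase A2 cleavage of quenched PED6 carried via bile; overnight exposure to compound and PED6 before scoring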); conditions: Zebrafish larvae PED6 lipid processing, fluorescence scoring; screened at 20 µM (by protocol)
In short: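 Also added: quenched phospholipase substrate PED6, 100 nM final, ingested by larvae; System: zebrafish larvae, 5-7 d; Quantity: 5 larvae per well; Compound: 20 µM single dose; Schedule: overnight compound and PED6 incubation; Read-out: visual per-well fluorescence inhibition score; Measured by: By-eye fluorescence microscopy; Medium: E3.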

[9] = inhibitors of Chlamydomonas gravitaxis, primary screen, whole organism, Chlamydomonas reinhardtii, WT vs cilia-less mutant, absorbance, 96-well (AID 463189); conditions: OD600 absorbance, 2 days, at 10 µM, stronger effect = higher value;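 note: 0% = wild type cc124 cells in DMSO and 100% = ciliumless bld1 mutant cells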
[10] = measured here: cell density z-score
[11] = measured here: nuclear c-Myc green intensity z-score
[12] = measured here: nuclear pErk red intensity z-score, stronger effect = higher value

Sequence of Dual specificity protein phosphatase 6 (Homo sapiens) (Q16828 whole entry, looked up): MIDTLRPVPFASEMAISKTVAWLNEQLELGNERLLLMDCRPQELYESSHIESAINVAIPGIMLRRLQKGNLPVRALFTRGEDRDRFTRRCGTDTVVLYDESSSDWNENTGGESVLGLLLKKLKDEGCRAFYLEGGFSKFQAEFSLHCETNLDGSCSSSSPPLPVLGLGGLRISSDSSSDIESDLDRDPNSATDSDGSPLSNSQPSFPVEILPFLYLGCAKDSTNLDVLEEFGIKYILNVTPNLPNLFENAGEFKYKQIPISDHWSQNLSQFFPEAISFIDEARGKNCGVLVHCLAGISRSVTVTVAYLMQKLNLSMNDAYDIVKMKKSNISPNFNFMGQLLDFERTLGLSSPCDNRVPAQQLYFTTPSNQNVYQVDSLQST
Sequence of Alpha-2C adrenergic receptor (Homo sapiens) (P18825 whole entry, looked up): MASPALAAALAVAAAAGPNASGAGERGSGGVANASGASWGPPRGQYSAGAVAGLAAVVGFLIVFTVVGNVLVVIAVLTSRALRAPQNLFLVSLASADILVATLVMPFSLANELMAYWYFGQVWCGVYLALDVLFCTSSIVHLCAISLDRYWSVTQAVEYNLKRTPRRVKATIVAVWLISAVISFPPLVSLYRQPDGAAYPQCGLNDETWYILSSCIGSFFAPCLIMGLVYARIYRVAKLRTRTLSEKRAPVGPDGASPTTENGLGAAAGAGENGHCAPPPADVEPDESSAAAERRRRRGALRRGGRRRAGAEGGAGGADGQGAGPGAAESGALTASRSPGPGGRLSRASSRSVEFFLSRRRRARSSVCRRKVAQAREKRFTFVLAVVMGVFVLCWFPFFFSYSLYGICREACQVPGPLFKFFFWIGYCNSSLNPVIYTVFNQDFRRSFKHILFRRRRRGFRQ
Sequence of Voltage-gated potassium channel subunit beta-2 (Rattus norvegicus) (P62483 whole entry, looked up): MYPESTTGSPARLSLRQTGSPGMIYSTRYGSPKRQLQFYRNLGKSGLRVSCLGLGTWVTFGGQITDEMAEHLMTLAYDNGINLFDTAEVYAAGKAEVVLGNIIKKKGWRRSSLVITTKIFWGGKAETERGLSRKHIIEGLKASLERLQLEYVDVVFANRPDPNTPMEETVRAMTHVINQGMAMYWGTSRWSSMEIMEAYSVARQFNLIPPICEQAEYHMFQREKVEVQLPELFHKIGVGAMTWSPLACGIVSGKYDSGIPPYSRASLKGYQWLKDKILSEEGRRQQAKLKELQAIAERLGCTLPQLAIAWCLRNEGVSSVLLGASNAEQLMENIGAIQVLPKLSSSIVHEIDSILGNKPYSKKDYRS

SMILES | cell count [1] | inhibition [1] | inhibition [2] | nuclei count [2] [%] | z-score [3, 10] | z-score [3, 11] | z-score [3, 12] | inhibition [4] | fluorescence slope [5] | NADPH fluorescence slope [6] | slope [7] | outcome [8] | inhibition [9]
Cc1cc2c(c(=O)n1CC1CCCO1)C(c1ccc3c(c1)OCO3)C(C#N)=C(N)O2 (stereo unspecified) | 430 | -3.9% (inactive) | -118% (inactive) | 138 | -0.219 | 0.61 | 1.43 | -2.91% (inactive) | -0.369 (inactive) | -4.9e-05 (inactive) | 0.00655 (inactive) | inactive | -9.27% (inactive)
CC(C)N1CCc2c(sc(N)c2C#N)C1 | 617 | -10.3% (inactive) | 39.1% (inactive) | 177 | -1.53 | 0.299 | 0.555 | 2.71% (inactive) | -0.418 (inactive) | -6.5e-05 (inactive) | 0.00503 (inactive) | inactive | 5.66% (inactive)
COc1cccc(CNc2ccc(Br)cn2)c1O | 544 | -3.4% (inactive) | -2.4% (inactive) | 167 | -0.809 | -0.901 | -0.106 | 3.5% (inactive) | -0.316 (inactive) | 1.4e-05 (inactive) | 0.00431 (inactive) | inactive | 6.48% (inactive)
Cn1ncc(N=Cc2ccccc2O)c1C(=O)Nc1ccccc1 | 635 | -3.8% (inactive) | -20.9% (inactive) | 140 | -0.0255 | 0.841 | 1.17 | 4.25% (inactive) | -0.5 (inactive) | -0.000122 (inactive) | 0.00441 (inactive) | inactive | 0.038% (inactive)
CC1(C)NC(=O)N(CC(O)Cn2nnc3ccccc32)C1=O (stereo unspecified) | 372 | 3.9% (inactive) | -188% (inactive) | 122 | 0.214 | 0.212 | 2.03 | -7.28% (inactive) | -0.357 (inactive) | 2.5e-05 (inactive) | 0.0051 (inactive) | inactive | 6.41% (inactive)
CCOC(=O)C1=C(CSc2nc(-c3ccncc3)ccc2C#N)OC(N)=C(C#N)C1c1cccnc1 (stereo unspecified) | 701 | -10.4% (inactive) | 45.7% (inactive) | 173 | -0.622 | 0.296 | 2 | -8.95% (inactive) | -0.283 (inactive) | -5.8e-05 (inactive) | 0.00429 (inactive) | inactive | -5.64% (inactive)
CC(=NC1CCCC1)c1c(C)[nH]n(-c2nc3ccccc3s2)c1=O | 573 | 3.4% (inactive) | 54.6% (inactive) | 142 | 0.859 | 0.776 | -1.4 | -1.12% (inactive) | -0.469 (inactive) | -0.000261 (inactive) | 0.00463 (inactive) | inactive | 6.63% (inactive)
CCn1c(-c2ccco2)n[nH]c1=S | 428 | -12.3% (inactive) | -47.8% (inactive) | 92.3 | 0.73 | 0.522 | -1.57 | 22.3% (inactive) | -0.542 (inactive) | -2.6e-05 (inactive) | 0.00489 (inactive) | inactive | 19.9% (inactive)
O=C(O)c1cc2n(n1)C(C(F)(F)F)CC(c1ccccc1)N2 (stereo unspecified) | 514 | -9.8% (inactive) | -120% (inactive) | 117 | -1.15 | -0.827 | 0.269 | 3.66% (inactive) | -0.503 (inactive) | -0.000107 (inactive) | 0.00535 (inactive) | inactive | -2% (inactive)
CC(C)Nc1nc(NC(C)C)nc(N(C)n2cnnc2)n1 | 629 | -8.8% (inactive) | 27.2% (inactive) | 188 | 0.189 | -1.82 | 0.165 | 20.8% (inactive) | -0.482 (inactive) | -0.000155 (inactive) | 0.0051 (inactive) | inactive | -5.15% (inactive)
COc1cccc(-c2nnc3sc(-c4cccs4)nn23)c1 | 595 | -9.3% (inactive) | -23% (inactive) | 158 | -0.757 | 0.596 | -0.177 | -11.5% (inactive) | -0.406 (inactive) | -0.000146 (inactive) | 0.00547 (inactive) | inactive | 67.3% (active)
CCOc1ccc2c(C)nc(NC3=NC(C)(C)C=C(C)N3)nc2c1 | 641 | -3.1% (inactive) | 46.4% (inactive) | 158 | -1.28 | 1.6 | 1.26 | -9.66% (inactive) | -0.373 (inactive) | -4.2e-05 (inactive) | 0.00624 (inactive) | inactive | 19.3% (inactive)
COC(=O)c1ccc(C2C(C(=O)c3cc4ccccc4o3)=C(O)C(=O)N2CCCN(C)C)cc1 (stereo unspecified) | 423 | -8.1% (inactive) | -11.6% (inactive) | 167 | 0.389 | 1.47 | 0.581 | -6.48% (inactive) | -0.405 (inactive) | -7.3e-05 (inactive) | 0.00626 (inactive) | inactive | -1.14% (inactive)
Cc1ccccc1OCc1nc2ccccc2c(=O)n1NC(=O)c1ccco1 | 346 | -13.7% (inactive) | -57% (inactive) | 104 | 0.846 | 0.49 | -1.53 | 19.3% (inactive) | -0.498 (inactive) | -1.5e-05 (inactive) | 0.00616 (inactive) | inactive | 24.1% (inactive)
COc1ccc(C(=O)C(CN2CCCC2)c2ccccc2)cc1 (stereo unspecified) | 653 | -4.3% (inactive) | 0.2% (inactive) | 178 | -0.885 | 0.507 | 1.21 | 1.75% (inactive) | -0.521 (inactive) | -8.7e-05 (inactive) | 0.00506 (inactive) | inactive | 5.7% (inactive)
COc1c(O)ccc2cnn(-c3ccccc3C)c(=O)c12 | 557 | -2.9% (inactive) | -53.4% (inactive) | 180 | -1.01 | 0.966 | 0.382 | 9.61% (inactive) | -0.35 (inactive) | -1.2e-05 (inactive) | 0.00472 (inactive) | inactive | 1.71% (inactive)
Cc1ccnc(N2CCN(c3c4c(c(C#N)c5nc6ccccc6n35)CCC4)CC2)c1 | 585 | -9% (inactive) | -90.1% (inactive) | 135 | -0.195 | 1.1 | 0.491 | 15.9% (inactive) | -0.401 (inactive) | -2e-05 (inactive) | 0.00557 (inactive) | inactive | -3.36% (inactive)
O=C1C(=O)N(CCN2CCOCC2)C(c2ccccn2)/C1=C(/O)c1ccccc1 (stereo unspecified) | 382 | -4.7% (inactive) | -87.4% (inactive) | 107 | -0.264 | 0.535 | -1.2 | -0.159% (inactive) | -0.432 (inactive) | -1.4e-05 (inactive) | 0.00578 (inactive) | inactive | -11.4% (inactive)
CCC12CN3CC(CC)(CN(C1)C3c1c(O)ccc3ccccc13)C2=O (stereo unspecified) | 585 | -1.9% (inactive) | -44.2% (inactive) | 185 | -0.501 | 0.162 | 0.594 | 9.82% (inactive) | -0.336 (inactive) | 5.6e-06 (inactive) | 0.00425 (inactive) | inactive | 6.95% (inactive)
CCOC(=O)C1=C(C(C)=O)C(c2cccnc2)C(C#N)=C(N)O1 (stereo unspecified) | 548 | -5.1% (inactive) | -109% (inactive) | 228 | 0.844 | -1.11 | -0.0919 | 6.04% (inactive) | -0.369 (inactive) | -1e-05 (inactive) | 0.00521 (inactive) | inactive | 12.1% (inactive)
Cc1ccc(SCc2c(C#N)c3ccccc3n2C)cc1 | 288 | -2.4% (inactive) | -79.2% (inactive) | 129 | -1.74 | 2.02 | 0.448 | 12.3% (inactive) | -0.445 (inactive) | -0.000146 (inactive) | 0.00992 (active) | inactive | 16.9% (inactive)
CC(=O)N1CC=C2C(C#N)=C(N)C(C#N)(C#N)[C@H](c3ccoc3)[C@H]2C1 | 364 | -12.2% (inactive) | -63% (inactive) | 90.4 | 0.865 | 0.398 | -2.11 | -4.7% (inactive) | -0.371 (inactive) | 7.7e-06 (inactive) | 0.00495 (inactive) | inactive | -0.734% (inactive)
Cc1cc(=O)[nH]c(SCC(=O)c2ccccc2)c1C#N | 391 | -0.9% (inactive) | 1.9% (inactive) | 168 | 2.74 | -1.01 | -0.58 | 13.4% (inactive) | -0.41 (inactive) | -0.000133 (inactive) | 0.00479 (inactive) | inactive | -2.65% (inactive)
O=C(CN1C(=O)c2ccccc2C1=O)NCc1ccccn1 | 400 | -5.8% (inactive) | -67.3% (inactive) | 171 | 0.0865 | -1.72 | 1.07 | 5.42% (inactive) | -0.417 (inactive) | -0.000121 (inactive) | 0.00507 (inactive) | inactive | 26% (inactive)
CC1(C)CC(=O)C(C=NCCN2CCN(C(=O)C34CC5CC(CC(C5)C3)C4)CC2)=C(O)C1 | 573 | -4.4% (inactive) | -174% (inactive) | 144 | -0.458 | 0.612 | -0.352 | 3.97% (inactive) | -0.493 (inactive) | -5.1e-05 (inactive) | 0.00469 (inactive) | inactive | 4.48% (inactive)
CCOC(=O)c1ccccc1OCc1cc(/C=N/n2cncn2)ccc1OC | 430 | -16.8% (inactive) | -87.5% (inactive) | 169 | 0.277 | 0.212 | -0.384 | -2.29% (inactive) | -0.358 (inactive) | 1.8e-05 (inactive) | 0.00447 (inactive) | inactive | -0.944% (inactive)
CN1C(=S)SC(N(O)C(=O)Nc2ccccc2)C1(C)C (stereo unspecified) | 486 | 8.3% (inactive) | -95.4% (inactive) | 168 | 0.407 | -0.73 | 0.0884 | 7.73% (inactive) | -0.52 (inactive) | -0.000109 (inactive) | 0.00576 (inactive) | inactive | -9.05% (inactive)
